Rows were chosen to be rich in hits. Some 3.5% of all compounds tested hit in one or more screens of this group.
RGS4 act: RGS4 potentiation or activation. HEK293 M3R/inducible RGS4, carbachol calcium flux Fluo4; hits give low values. AID 463111. 310,000 tested, 0.92% active. B-score at 10 µM;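 active = B-score of the integrated calcium signal more than 4 SD below the library mean, with starting fluorescence not abnormally high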;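 also: negative B-score means reduced calcium response which marks RGS4 activation or potentiation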
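System: HEK293 FlpIn-TREx cells, stable M3R, doxycycline-inducible RGS4. Timing: overnight RGS4 induction, 30 min dye load 37 °C, 20 min compound RT. Also added: carbachol, ECmax concentration. Measured by: Fluo4 fluorescence kinetic imaging of calcium. Evaluation: integrated calcium ratio converted to B score.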
MrgX1 ag: activates human MrgX1 receptor signaling; 310,000 tested, 0.44% active; MrgX1-HEK293 cells, Fluo-4 calcium fluorescence, agonist mode; hits give high values; B-score at 10 µM; Q96LB2;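 active = calcium response B-score plate-corrected fluorescence ratio at least 3 library SD, with starting fluorescence B-score inside 5 SD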
Target sequence (Q96LB2 whole entry, looked up): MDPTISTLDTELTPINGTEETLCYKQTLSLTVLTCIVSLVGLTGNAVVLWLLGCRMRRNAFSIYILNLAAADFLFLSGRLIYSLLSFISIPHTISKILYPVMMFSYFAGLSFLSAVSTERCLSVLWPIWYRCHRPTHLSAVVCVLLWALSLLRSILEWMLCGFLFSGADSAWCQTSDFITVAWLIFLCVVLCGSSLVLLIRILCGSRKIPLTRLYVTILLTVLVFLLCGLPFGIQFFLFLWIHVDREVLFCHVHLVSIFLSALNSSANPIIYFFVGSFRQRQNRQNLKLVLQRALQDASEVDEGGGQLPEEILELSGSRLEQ
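Material: MrgX1-expressing HEK293 cells / Dosing: compound as first of three additions / Incubation: overnight seeding, then 1 h dark dye loading / Signal: Fluo-4 NW calcium fluorescence / Evaluation: B-scored fluorescence response ratio / Benchmarks: positive and negative control wells on each plate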
RGS4 inh: inhibitors of human RGS4 | P49798 | HEK293 M3R/RGS4 inducible, Fluo-4 calcium flux; hits give high values; triggered by carbachol at its EC20 | 310,000 tested, 0.45% active | B-score at 10 µM;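 active = B-score, a plate-corrected calcium signal, over three deviations above library mean, with baseline fluorescence within five deviations of library mean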;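 also: RGS4 expression induced by doxycycline in cells with stable M3 receptor; B-score is computed from the integrated fluorescence ratio over baseline after carbachol; higher B-score means a larger calcium signal and so more RGS4 inhibition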
Target sequence (P49798 whole entry, looked up): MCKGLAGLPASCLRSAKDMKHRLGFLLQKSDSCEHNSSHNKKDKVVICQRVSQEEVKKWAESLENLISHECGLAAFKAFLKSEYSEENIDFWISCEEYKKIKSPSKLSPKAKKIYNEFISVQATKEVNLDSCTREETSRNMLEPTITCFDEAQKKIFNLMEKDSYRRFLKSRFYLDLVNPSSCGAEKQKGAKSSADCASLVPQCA
MrgX1 allo act: allosterically activates human MrgX1 receptor signaling; AID 588675; MrgX1-HEK293, Fluo-4 calcium flux, FDSS; hits give high values; 310,000 tested, 0.63% active; B-score at 10 µM;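 active = plate-corrected calcium response at least 3 library SD above typical, normal starting fluorescence, not activating the receptor alone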;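 also: compound read alongside a low EC10 to EC30 dose of BAM8-22 agonist; peak minus trough fluorescence over baseline measured at the second addition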
MrgX1 antag: blocks BAM8-22 activation of human MrgX1 receptor; Q96LB2; MRGX1-HEK293 calcium flux, Fluo-4, BAM8-22 antagonism; hits give low values; B-score at 10 µM; 310,000 tested, 1.3% active; AID 588676;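 active = calcium-response B-score plate-corrected more than 3 library SD below zero, starting fluorescence within 5 deviations, no agonist response on first addition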;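 also: peak minus trough fluorescence over baseline after final BAM8-22 challenge near maximal dose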
MrgX1 PAM conf: reconfirmed allosteric activator of human MrgX1 receptor; shares compounds with MrgX1 allo act; MrgX1-HEK293, Fluo-4 calcium fluorescence, FDSS; activation (ratio percentage), % at 10 µM; 1,200 tested, 13% active; AID 602413;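 active = ratio at least 3 SD above the weak peptide control, stable starting fluorescence, no direct agonism earlier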;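 also: compound followed by low BAM8-22 agonist challenge near EC20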
HEK293 Ca flux: MrgX1 antagonist counter-screen hit in parental HEK293 cells. shares compounds with MrgX1 antag. Fluo-4 calcium fluorescence, FDSS. fluorescence ratio F(max-min)/F0 at 10 µM. 4,000 tested, 2% active. AID 624111;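 active = duplicate-averaged calcium fluorescence ratio at least three times the standard deviation of buffer wells, a nonspecific response in parental cells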
HEK293 Ca counter: activity in parental HEK293 cells without MrgX1; parental HEK293 calcium flux, Fluo-4 fluorescence ratio; hits give high values; AID 624114; shares compounds with MrgX1 antag; 4,000 tested, 0.4% active; fluorescence ratio F(max-min)/F0 at 10 µM;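 active = calcium fluorescence ratio, averaged over duplicates, at least 3 SD of the buffer-well ratio, meaning a nonspecific response in receptor-free cells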;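 also: untransfected parental HEK293 lacking MrgX1 used as counterscreen for MrgX1 allosteric activators; fluorescence change taken during the second addition on a kinetic imager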
HEK293 Ca cntr2: MrgX1 activator counter-screen hit in parental HEK293 cells. shares compounds with MrgX1 antag. Fluo-4 calcium fluorescence (FDSS); hits give high values. fluorescence ratio F(max-min)/F0 at 10 µM. 4,000 tested, 8.7% active;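 active = calcium fluorescence ratio at least three times the spread of buffer wells, meaning a non-specific response in parental cells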
Hits are given with their value; – = inactive; · = no result given.

SMILES	RGS4 act	MrgX1 ag	RGS4 inh	MrgX1 allo act	MrgX1 antag	MrgX1 PAM conf	HEK293 Ca flux	HEK293 Ca counter	HEK293 Ca cntr2
Cc1ccsc1CN(C)Cc1nc(C2CC2)no1	–	–	–	–	–	·	·	·	·
COc1ccc(Cl)cc1NC(=O)C[n+]1cccc(C)c1	–	–	–	–	–	·	·	·	·
O=C(COC(=O)c1cccc(O)c1)Nc1ccc(OC(F)F)cc1	–	–	–	10.2	–	–	–	–	–
CC(C)N(C(C)C)S(=O)(=O)c1ccc(N2CCc3ccccc3C2)nc1	-7.1	–	–	8.4	–	–	–	–	–
CN(C)CCn1c(=S)[nH]c2ncccc2c1=O	–	–	–	13	–	–	–	–	–
COCCNS(=O)(=O)c1cc(C)c(C)cc1C	–	–	–	–	–	·	·	·	·
Cc1ccc(NC(=O)Cn2nnc(-c3ccccc3NC(=O)c3cccs3)n2)cc1	–	–	–	–	–	·	·	·	·
CC(C)(C)C(=O)Nc1nnc(SCC(=O)NC2CCCCC2)s1	–	–	–	–	–	·	·	·	·
COc1ccc(C)cc1NC(=O)C1CCN(S(=O)(=O)c2ccc3c(c2)NC(=O)CO3)CC1	–	–	–	7.6	–	–	–	–	–
O=C(COC(=O)c1cccs1)c1ccccc1	–	–	–	18.2	–	–	–	–	–
CCOc1ccccc1CNC(=O)c1cc2oc3ccccc3c2n1C	–	–	–	–	–	·	·	·	·
CSC1=NSC2=NC(=O)/C(=C\c3ccc(OC(=O)c4ccco4)cc3)C(=N)N12	–	–	–	41	–	–	–	–	–
CC1CN(c2nc3ccccc3cc2-c2ccccc2)CC(C)O1 (configuration not stated)	–	–	–	17	–	–	–	–	–
CC(=O)c1ccccc1NC(=O)c1ccc(N2CCCC2=O)cc1	–	–	–	–	–	·	·	·	·
O=C(COC(=O)CNS(=O)(=O)c1ccc(Br)cc1Cl)NCCc1ccccc1	–	–	–	–	–	·	·	·	·
CC(=O)c1sc(NC(=O)C2COc3ccccc3O2)nc1C (configuration not stated)	–	–	–	–	–	·	·	·	·
CCCCOc1ccc(C2OC34CCCCC3C(C#N)(C#N)C2(C#N)C(=N)O4)cc1 (configuration not stated)	–	–	–	–	–	·	·	·	·
CCOC(=O)c1ccc2c(c1)nc(-c1ccccn1)n2CC	–	–	–	7.6	–	–	–	–	–
COc1ccc(NC(=O)CSc2nnnn2C2CCCCC2)cc1	–	–	–	–	–	·	·	·	·
CC(C)N1C[C@@]23C=C[C@@H](O2)C(C(=O)OCc2ccccc2)[C@H]3C1=O (some centres not stated)	–	–	–	–	–	·	·	·	·
O=C(CCC1CCCN(Cc2cccc(Cl)c2)C1)NCc1ccccc1F (configuration not stated)	–	–	–	–	–	·	·	·	·
CCN(c1ccccc1)S(=O)(=O)c1ccc(N)c(OC)c1	–	–	–	6.6	–	–	–	–	–
Cc1ccc(-c2cc(-c3n[nH]c(=S)n3C)c3ccccc3n2)cc1	–	–	–	11	–	–	–	–	–
CC(=O)Nc1ccnn1C1CCN(C(=O)c2cccc(C)c2C)CC1	–	–	–	–	–	·	·	·	·
Cc1ccc(OCc2n[nH]c(=S)n2-c2ccccc2)cc1C	–	–	–	8.7	–	–	–	–	–
SMILES	RGS4 act	MrgX1 ag	RGS4 inh	MrgX1 allo act	MrgX1 antag	MrgX1 PAM conf	HEK293 Ca flux	HEK293 Ca counter	HEK293 Ca cntr2
COc1ccc(Nc2nc3ccccc3n3nnnc23)cc1	–	–	–	13	–	–	–	–	–
O=C(Nc1ccc2c(c1)CN(Cc1ccccc1O)CC2)C1CCCO1 (configuration not stated)	–	–	–	–	–	·	·	·	·
Cc1ccc(-n2cnc3cc(NCc4cccs4)ccc32)cc1	–	–	–	9.8	–	–	–	–	–
O=C(O)c1cc(-c2ccc3c(c2)OCCO3)n[nH]1	–	–	–	–	–	·	·	·	·
O=C(CCl)N(CCc1ccccc1)CCc1ccccc1	–	–	–	7.7	–	–	–	–	–
Cc1ccc(Cn2ccnc2C(=O)Nc2ccccc2)cc1	–	–	–	9.7	–	–	–	–	–
COc1ccc(-c2cn3c(C)c(C(=O)N4CCCc5ccccc54)sc3n2)cc1	–	–	–	8.03	–	–	–	–	–
CC12CCC(C(=O)Nc3ccc(SC(F)F)cc3)(CC1=O)C2(C)C (configuration not stated)	–	–	–	6.67	–	–	–	–	–
COc1ccc(N2CCN(C(=O)CN(c3cccc(Br)c3)S(C)(=O)=O)CC2)cc1	–	–	–	18	–	16%	–	–	–
CCC1(C)Cc2ccccc2-c2nc(NCCO)n(-c3ccccc3)c(=O)c21 (configuration not stated)	–	–	–	7.73	–	–	–	–	–
CCN(CC)S(=O)(=O)c1ccc(Cl)nc1	–	–	–	9.27	–	–	–	–	–
CCN(CC)S(=O)(=O)c1ccc2oc(C(=O)O)c(C)c2c1	–	–	–	–	–	·	·	·	·
O=C(NCCc1ccc(C(F)(F)F)cc1)c1ccc(Cl)nc1	–	–	–	–	–	·	·	·	·
COC(=O)C1=C(N)c2c(F)cccc2C1(C#N)c1ccc(F)cc1 (configuration not stated)	–	–	–	8.44	–	–	–	–	–
Cc1cc2c(cc1S(=O)(=O)Nc1cccc(C)c1C)n(C)c(=O)c(=O)n2C	–	–	–	–	–	·	·	·	·
CCOc1ccc(C(=O)NC(C(=O)NCCc2ccc(OC(F)F)cc2)C(C)C)cc1 (configuration not stated)	–	–	–	–	–	·	·	·	·
O=C(O)c1ccc2c(=O)n3c(nc2c1)/C(=C/c1cccc(Cl)c1Cl)CCCC3	–	–	–	–	–	·	·	·	·
CCN(CC)C(=O)Cn1cc(S(=O)(=O)CC(=O)N2CCOCC2)c2ccccc21	–	–	–	–	–	·	·	·	·
COCCNC(=O)CN(C(=O)CCC(=O)Nc1nccs1)c1ccc2c(c1)OCO2	–	–	–	33.1	–	–	–	–	–
